{
  "source": "ChEMBL document CHEMBL4052590",
  "about": "“Anti-Osteoporotic Activity of Harpagoside by Upregulation of the BMP2 and Wnt Signaling Pathways in Osteoblasts and Suppression of Differentiation in Osteoclasts” (J Nat Prod, 2017)",
  "key": {"Mus musculus [1]": {"tested_on": "Mus musculus", "assay": "Effect on alkaline phosphatase activity in serum of OVX-induced bone loss ICR mouse model at 10 mg/kg, po for 12 weeks using p-NPP as substrate (reference value: 84.9 +/- 4.2 U/L)", "format": "functional"}, "MC3T3-E1 [2]": {"tested_on": "MC3T3-E1", "assay": "Increase in ALP mRNA expression in 2 days differentiated mouse MC3T3-E1 cells up to 4 uM after 48 hrs in presence of ascorbic acid and beta-glycerophosphate by real-time PCR analysis", "format": "functional, cell-based", "outline": "(§1)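 MC3T3-E1 cells stimulated with 400 μM ascorbic acid and 5 mM β-glycerophosphate, with or without compound, 48 h. TRIzol RNA, real-time RT-PCR: 40 cycles of 95 °C 20 s, 56 °C 20 s, 72 °C 30 s. Ct of each transcript […] β-actin Ct, expressed relative to control samples.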"}, "Mus musculus [3]": {"species": "Mus musculus", "assay": "Activation of Wnt signaling pathway in mouse MC3T3-E1 cells assessed as upregulation of cyclin D1 protein expression after 48 hrs in presence of ascorbic acid and beta-glycerophosphate by Western blot analysis", "format": "cell-based", "outline": "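MC3T3-E1 cells with 400 μM ascorbic acid and 5 mM β-glycerophosphate, with or without compound, for 48 h. Whole-cell lysates (40−50 μg, BCA) separated by SDS-PAGE, blotted to PVDF. c-Myc and cyclin D1 probed with primary antibodies, then secondary antibody for 90 min, read by chemiluminescence.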"}, "MC3T3-E1 [4]": {"tested_on": "MC3T3-E1", "assay": "Decrease in RANKL mRNA expression in mouse MC3T3-E1 cells at up to 4 uM after 48 hrs in presence of ascorbic acid and beta-glycerophosphate by real-time PCR analysis", "format": "functional, cell-based"}, "MC3T3-E1 [5]": {"tested_on": "MC3T3-E1", "assay": "Increase in OPG mRNA expression in mouse MC3T3-E1 cells up to 4 uM after 48 hrs in presence of ascorbic acid and beta-glycerophosphate by real-time PCR analysis", "format": "functional, cell-based", "outline": "as §1"}, "Osteoclast [6]": {"tested_on": "Osteoclast", "assay": "Inhibition of RANKL/M-CSF-induced osteoclast differentiation in mouse bone marrow-derived osteoclasts assessed as downregulation of TRAP protein expression up to 4 uM after 48 hrs by Western blot analysis", "format": "functional, cell-based", "outline": "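Mouse bone marrow cells were taken from 4-week-old mice and primed 24 h in 30 ng/mL M-CSF. They were then given 100 ng/mL RANKL plus 30 ng/mL M-CSF, with or without compound, for 48 h. Lysates were made in boiling SDS buffer and quantified by BCA. 40–50 μg was run on SDS-PAGE and immunoblotted on PVDF with β-actin reference and ECL read-out.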"}, "Mus musculus [7]": {"tested_on": "Mus musculus", "assay": "Anti-osteoporotic activity in po dosed OVX-induced bone loss ICR mouse model assessed as increase in bone mineral density administered for 12 weeks by microcomputed tomography", "format": "functional, organism-based"}, "[8]": {"assay": "Cytotoxicity against mouse osteoclasts assessed as effect on cell survival up to 4 uM after 72 hrs by MTT assay", "format": "cell-based, Osteoclast", "conditions": "read-out: Survival"}, "Osteoclast [9]": {"tested_on": "Osteoclast", "assay": "Inhibition of RANKL/M-CSF-induced osteoclast differentiation in mouse bone marrow-derived osteoclasts assessed as reduction in formation of TRAP-positive cells after 5 days", "format": "functional, cell-based", "outline": "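Bone marrow cells from 4-week-old mice were primed 24 h with 30 ng/mL M-CSF, then cultured with 100 ng/mL RANKL plus 30 ng/mL M-CSF. Compound was present or absent and medium was renewed every 2 days. On day 5 cells were fixed in 4% paraformaldehyde and TRAP-stained 1 h at 37 °C. Multinucleated TRAP-positive cells with ≥3 nuclei were counted as osteoclasts.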"}, "Mus musculus [10]": {"tested_on": "Mus musculus", "assay": "Effect on […] level in serum of OVX-induced bone loss ICR mouse model at 10 mg/kg, po for 12 weeks by ELISA (reference value: 8.2 +/- 0.4 mg/dl)", "format": "functional"}, "MC3T3-E1 [11]": {"tested_on": "MC3T3-E1", "assay": "Increase in OPN mRNA expression in 2 days differentiated mouse MC3T3-E1 cells up to 4 uM after 48 hrs in presence of ascorbic acid and beta-glycerophosphate by real-time PCR analysis", "format": "functional, cell-based"}, "MC3T3-E1 [12]": {"tested_on": "MC3T3-E1", "assay": "Upregulation of ALP protein expression in 2 days differentiated mouse MC3T3-E1 cells up to 4 uM after 48 hrs in presence of ascorbic acid and beta-glycerophosphate by Western blot analysis", "format": "functional, cell-based"}},
  "note": "The source made the active and inactive calls. The rule behind the calls is not given here.",
  "data": [
    {"smiles": "C[C@]1(OC(=O)/C=C/c2ccccc2)C[C@@H](O)[C@]2(O)C=CO[C@@H](O[C@@H]3O[C@H](CO)[C@@H](O)[C@H](O)[C@H]3O)[C@@H]21", "note": "[HARPAGOSIDE]", "values": [
      {"measurement": "Activity", "setting": "Mus musculus [1]", "value": 78.8, "unit": "U/L"},
      {"measurement": "Activity", "setting": "MC3T3-E1 [2]", "value": "Dose-dependent effect"},
      {"measurement": "Activity", "setting": "Mus musculus [3]", "value": "Dose-dependent effect"},
      {"measurement": "Activity", "setting": "MC3T3-E1 [4]", "value": "Active"},
      {"measurement": "Activity", "setting": "MC3T3-E1 [5]", "value": "Active"},
      {"measurement": "inhibition", "setting": "Osteoclast [6]", "value": "Active"},
      {"measurement": "Activity", "setting": "Mus musculus [7]", "value": "Dose-dependent effect"},
      {"measurement": "viability at 72 h", "setting": "[8]", "value": "> 85", "unit": "%"},
      {"measurement": "inhibition", "setting": "Osteoclast [9]", "value": "Active"},
      {"measurement": "Activity", "setting": "Mus musculus [10]", "value": 8.2, "unit": "mg/dL"},
      {"measurement": "Activity", "setting": "MC3T3-E1 [11]", "value": "Dose-dependent effect"},
      {"measurement": "Activity", "setting": "MC3T3-E1 [12]", "value": "Dose-dependent effect"}
    ]}
  ]
}
